The text below walks through data of ChEMBL document CHEMBL3992512, “The Discovery and Hit-to-Lead Optimization of Tricyclic Sulfonamides as Potent and Efficacious Potentiators of Glycine Receptors” (J Med Chem, 2017).

Data set [1] has as its target T1, Glycine receptor subunit alpha-3 (Homo sapiens, UniProt O75311).
T1 sequence (O75311 whole entry): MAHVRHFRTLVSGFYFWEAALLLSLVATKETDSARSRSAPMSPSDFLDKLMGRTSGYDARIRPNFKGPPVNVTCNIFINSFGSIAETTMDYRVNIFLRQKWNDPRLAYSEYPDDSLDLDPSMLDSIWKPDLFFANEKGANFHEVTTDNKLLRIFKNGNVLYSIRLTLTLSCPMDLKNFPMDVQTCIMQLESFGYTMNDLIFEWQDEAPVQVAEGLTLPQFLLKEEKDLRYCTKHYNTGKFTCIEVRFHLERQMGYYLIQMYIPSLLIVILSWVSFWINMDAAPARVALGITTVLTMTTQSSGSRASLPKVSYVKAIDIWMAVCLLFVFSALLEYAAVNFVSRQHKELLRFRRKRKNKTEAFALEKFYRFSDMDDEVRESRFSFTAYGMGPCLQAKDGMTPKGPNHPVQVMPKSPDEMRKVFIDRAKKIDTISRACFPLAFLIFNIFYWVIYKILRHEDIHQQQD
Kind of data set: Binding affinity to human glycine alpha3 receptor expressed in HEK293T cells by SPR assay. Further details: species or system HEK-293T.

Data set [2] is described as follows: Intrinsic clearance in mouse liver microsomes up to 40 mins in presence of NADPH. In kind it is ADME, microsome. To be noted: read-out: CLH. (In general: Microsomes from liver hold many membrane-bound enzymes, among them those of drug oxidation.)
The target in data set [3] is T1, Glycine receptor subunit alpha-3. Nature of the data set: Positive allosteric modulation of human glycine alpha3 receptor expressed in HEK293T cells assessed as potentiation of glycine-induced increase in chloride ion flux after 4 mins by membrane potential blue dye based FLIPR assay. The format is cell-based, HEK-293T.
Data set [4] relates to Mus musculus. Nature of the data set: Antiallodynic activity in mouse model of spared nerve injury-induced tactile allodynia assessed as tactile threshold at 20 mg/kg, po measured 60 mins post dose by Von Frey filament assay (reference value: 0.82 +/- 0.19 g). The format is functional.
Data set [5] in a line: Ratio of unbound Cmax in mouse brain to EC50 for glycine alpha3 receptor in mouse model of spared nerve injury-induced tactile allodynia at 10 mg/kg, po. The essentials: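 Mice dosed orally; unbound brain Cmax is total brain concentration × brain fraction unbound, sampled at multiple time points. It is divided by EC₅₀ for potentiation of mouse GlyRα3.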
In another data set the test system is human BCRP. Kind of data set: Efflux ratio of passive apparent permeability in MDCK cells harboring human BCRP. The format is ADME, cell-based, Canis lupus familiaris. Particulars: dog. The essentials: (§1)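 Bidirectional transport at 5 μM, in triplicate, across MDCK cells carrying control vector, human MDR1 or human ABCG2 (BCRP). Passive Papp is the mean of both directions in vector-control cells. Efflux ratios come from the MDR1 and BCRP lines.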

For the next data set, the system named is human MDR1. Kind of data set: Efflux ratio of passive apparent permeability in MDCK cells harboring human MDR1. To be noted: dog. In kind it is ADME, cell-based, Canis lupus familiaris. The gist of the method:
as §1

Data set [6] is described as follows: Oral bioavailability in mouse at 10 mg/kg. The format is ADME, organism-based. To be noted: in vivo.
Data set [7] can be described thus: Passive apparent permeability in MDCK cells. In kind it is ADME, cell-based, Canis lupus familiaris. Particulars: dog. The gist of the method: as §1
The species entered for data set [8] is Mus musculus. Kind of data set: Ex vivo positive allosteric modulation of glycine receptor in C57BL/6 mouse spinal cord assessed as potentiation of glycine-induced post synaptic current amplitude at 0.5 uM at holding potential of -60 mV after 10 mins in presence of sodium channel inhibitor TTX/AMPA/kainate receptor antagonist CNQX/GABAa receptor antagonist bicuculline/NMDA receptor antagonist APV by electrophysiology method relative to glycine alone. The gist of the method:
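Adult mouse spinal cord slices; dorsal horn neurons in laminae I–II were identified histologically and confirmed glycinergic by focal glycine (20 μM) with strychnine (10 μM) reversal. Postsynaptic current amplitude was recorded with glycine 20 μM alone, then with glycine plus compound at 0.5 μM, then with strychnine added. The readout is the mean ratio of PSC amplitude (compound + glycine / glycine alone), n = 5.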

The target of data set [9] is Glycine receptor alpha-3/beta (Homo sapiens) (UniProt O75311+P48167). Kind of data set: Positive allosteric modulation of human glycine alpha3beta receptor expressed in HEK293T cells assessed as compound concentration required to induce up to 3-fold leftward shift in glycine-induced increase in chloride ion flux after 4 mins by Schild plot analysis. The format is cell-based. The essentials:
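HEK293T cells stably expressing human GlyRα3β, ~12000 cells/well, plated overnight and loaded with membrane potential blue dye. Glycine 1:2 dilution series premixed with compound at varying concentrations in HEPES/NaCl/mannitol buffer, pH 7.4. FLIPR fluorescence read 4 min and processed as AUC over baseline. mEC₃ is the lowest tested concentration giving a ≥3-fold leftward shift of glycine EC₅₀.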

Data set [10] in a line: Intrinsic clearance in human liver microsomes. The format is ADME, microsome. To be noted: read-out: CLH.
Data set [11] in a line: Ratio of unbound Cmax in mouse brain to EC50 for glycine alpha3 receptor in mouse model of spared nerve injury-induced tactile allodynia at 50 mg/kg, po.
A short description of data set [12]: Ratio of unbound Cmax in mouse brain to EC50 for glycine alpha3 receptor in mouse model of spared nerve injury-induced tactile allodynia at 20 mg/kg, po.
A short description of data set [13]: Drug degradation in neutral buffer at 37 degC after 1 hr. The essentials: (§2)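 Buffer stability was followed as percent decomposition at three conditions: neutral buffer at 37 °C over 1 h, pH 2 acidic buffer at room temperature, and pH 11 basic buffer at room temperature up to 20 h.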
The test system of a further data set is Plasma. Kind of data set: Stability in mouse plasma. The format is ADME, cell-free.
A short description of data set [14]: Chemical stability in pH 2 acidic buffer at room temperature measured immediately. In kind it is physicochemical. The essentials: as §2
Data set [15] is described as follows: Drug degradation in pH 11 basic buffer at room temperature measured after 20 hrs. The gist of the method: as §2

pEC50, pKd: −log10 of the molar value. Activity calls are given as the source filed them.

As a reminder, the pKd is −log10 of the Kd, conventionally taken in molar units. Read a low pKd as a high Kd. A word on the pEC50: it is the EC50 on a negative log10 scale, so that one unit is a factor of ten. The term efflux ratio denotes the permeability from basolateral to apical divided by that in the opposite direction, in the common usage. In general, bioavailability refers to dose-corrected exposure relative to a reference, in per cent. A high value points to much systemic uptake. By Papp is commonly meant the rate of passage across a membrane or cell layer, normalised by area and donor concentration.

As for `CN1C(=O)[C@@H]2CN(S(=O)(=O)c3ccc4occc4c3)C[C@@H]2c2cnccc21`, the pKd in data set [1] was 6.72. The microsomal CLint in [2] worked out at 188 µL/min/mg. The pEC50 in data set [3] is 6.35. In addition, in the data set with Mus musculus [4], the Activity was 1.53 g. The Ratio in data set [5] is listed as 1.2. Besides, the efflux ratio stood at 1.1 with human BCRP and 1.5 in the data set with human MDR1. Also, the bioavailability in data set [6] came out at 100%. In data set [7], the Papp was determined as 69 ×10⁻⁶ cm/s. In addition, the fold change (FC) in the data set filed under Mus musculus [8] was determined as 4.4. Moreover, in data set [9], the MEC was 0.2 µM.
With `C[C@H]1[C@H]2C(=O)N(C)c3ccncc3[C@H]2CN1S(=O)(=O)c1ccc2c(c1)OCO2`, the pKd in data set [1] was 7.96. The microsomal CLint in [2] turned out to be 254 µL/min/mg; in data set [10] it was 83 µL/min/mg. For the same molecule, the pEC50 in [3] is 7.30. For the same molecule, the efflux ratio in the data set with human MDR1 amounted to 1.6. Besides, the Papp in data set [7] stood at 43.1 ×10⁻⁶ cm/s. The MEC in [9] was determined as 0.025 µM.
On to `CN1C(=O)[C@@H]2CN(S(=O)(=O)c3ccc4c(c3)CCO4)C[C@@H]2c2cnccc21`, for which, in data set [2], the microsomal CLint was determined as 225 µL/min/mg. In addition, the Ratio in data set [11] was found to be 0.19. Further, the efflux ratio was determined as 1.2 in the data set with human BCRP and 4.3 in the data set on human MDR1. Moreover, the Papp in data set [7] was found to be 50 ×10⁻⁶ cm/s. The MEC in [9] came out at 3.1 µM.
Turning to `CN1C(=O)[C@H]2CN(S(=O)(=O)c3ccc4occc4c3)C[C@H]2c2cnccc21`, in data set [1], the pKd was < 4.70. The pEC50 in data set [3] was 4.60 to 4.70. Moreover, the result with Mus musculus [4] was inactive. Further, the Ratio in data set [12] is recorded as 1.9. In addition, in data set [9], the MEC is > 25 µM.
As for `CN1C(=O)[C@@H]2CN(S(=O)(=O)c3ccc4ocnc4c3)C[C@@H]2c2cnccc21`, in data set [2], the microsomal CLint turned out to be 73 µL/min/mg. The figures for the efflux ratio in the data set with human BCRP and in the data set on human MDR1 were 1.1 and 3.6, respectively. The Drug degradation in [13] amounted to 50%; in data set [15] it was 30%. Moreover, the Stability entry (in the data set on Plasma; in data set [14]) was “Unstable” in each case. Besides, in data set [7], the Papp came out at 25 ×10⁻⁶ cm/s. Also, the MEC in [9] was determined as 0.39 µM.
